Assay results: ChEMBL document CHEMBL4229380, “Arylureas derived from colchicine: Enhancement of colchicine oncogene downregulation activity” (Eur J Med Chem, 2018)
pIC50: −log10 of the molar value.

How the values were obtained:
[1] = tested on: HEK293; assay: Antiproliferative activity against human HEK293 cells after 2 days by MTT assay; format: cell-based; details: HEK293, 48 h
How it was run: (§1)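 Cells (5×10^3 per well) in DMEM with 10% FBS, glucose, glutamine and antibiotics were exposed to serial dilutions (stocks in DMSO) for 2 days at 37 °C, 5% CO2. MTT was added for 3 h, formazan was dissolved in DMSO and absorbance read at 490 nm. Viability was taken as % of untreated cells. IC50 was read graphically from three independent experiments.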

[2] = tested on: HT-29; assay: Induction of apoptosis in human HT-29 cells assessed as apoptotic cells at 5 nM after 48 hrs by Annexin V-FITC staining-based flow cytometric analysis (reference value: 13 +/- 3%); format: functional
[3] = tested on: HT-29; assay: Induction of apoptosis in human HT-29 cells assessed as viable cells at 5 nM after 48 hrs by Annexin V-FITC staining-based flow cytometric analysis (reference value: 82 +/- 1%); format: functional; details: HT-29, 48 h, read-out: Activity
[4] = tested on: HT-29; assay: Effect on c-MYC gene expression in human HT-29 cells assessed as c-MYC level at 5 nM after 48 hrs by RT-qPCR analysis; format: functional
How it was run: (§2)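 HT-29 cells at 70–80% confluence were seeded at 1.5×10^5 per well and left 24 h, then treated 48 h, with DMSO as control. Total RNA was extracted and VEGF-A, c-Myc and hTERT were quantified by TaqMan qPCR, normalized to β-actin and to living cell number. Results are % expression versus control, at least three measurements.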

[5] = tested on: HT-29; assay: Effect on VEGFR2 protein expression in human HT-29 cells assessed as VEGFR2 level at 5 nM after 48 hrs by ELISA; format: functional
How it was run: (§3)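 HT-29 cells (1.5×10^5 per well, 24 h pre-culture) were treated 48 h and washed in PBS. They were lysed in Tris pH 7.4 buffer with detergents, phosphatase inhibitors, PMSF and protease inhibitors. Lysates were adjusted to 200 µg/mL protein (Bradford) and total c-Myc or VEGFR-2 was measured by sandwich ELISA kit. Values are % of DMSO control, ≥3 measurements.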

[6] = tested on: HT-29; assay: Induction of apoptosis in human HT-29 cells assessed as necrotic cells at 5 nM after 48 hrs by Annexin V-FITC staining-based flow cytometric analysis (reference value: 2 +/- 6%); format: functional
[7] = tested on: HeLa; assay: Antiproliferative activity against human HeLa cells after 2 days by MTT assay; format: functional, cell-based; details: 48 h; how it was run: as §1
[8] = tested on: HT-29; assay: Effect on VEGF gene expression in human HT-29 cells assessed as VEGF level at 5 nM after 48 hrs by RT-qPCR analysis; format: functional; how it was run: as §2
[9] = tested on: HT-29; assay: Effect on hTERT gene expression in human HT-29 cells assessed as hTERT level at 5 nM after 48 hrs by RT-qPCR analysis; format: functional; how it was run: as §2
[10] = tested on: HT-29; assay: Effect on c-MYC protein expression in human HT-29 cells assessed as c-MYC level at 5 nM after 48 hrs by ELISA; format: functional; how it was run: as §3
[11] = tested on: MCF7; assay: Antiproliferative activity against human MCF7 cells after 2 days by MTT assay; format: functional, cell-based; details: MCF7, 48 h; how it was run: as §1
[12] = tested on: HT-29; assay: Antiproliferative activity against human HT-29 cells after 2 days by MTT assay; format: functional, cell-based; details: HT-29, 48 h; how it was run: as §1
[13] = tested on: HT-29; assay: Effect on VEGF protein expression in human HT-29 cells assessed as secreted VEGF level in culture media at 5 nM after 48 hrs by ELISA
[14] = tested on: HT-29; assay: Induction of apoptosis in human HT-29 cells assessed as necrotic cells at 25 nM after 48 hrs by Annexin V-FITC staining-based flow cytometric analysis (reference value: 2 +/- 6%); format: functional
[15] = tested on: HT-29; assay: Induction of apoptosis in human HT-29 cells assessed as viable cells at 25 nM after 48 hrs by Annexin V-FITC staining-based flow cytometric analysis (reference value: 82 +/- 1%); format: functional; details: HT-29, 48 h, read-out: Activity
[16] = tested on: HT-29; assay: Induction of apoptosis in human HT-29 cells assessed as apoptotic cells at 25 nM after 48 hrs by Annexin V-FITC staining-based flow cytometric analysis (reference value: 13 +/- 3%); format: functional
[17] = tested on: HT-29; assay: Induction of apoptosis in human HT-29 cells assessed as viable cells at 20 nM after 48 hrs by Annexin V-FITC staining-based flow cytometric analysis (reference value: 82 +/- 1%); format: functional; details: HT-29, 48 h, read-out: Activity
[18] = tested on: HT-29; assay: Induction of apoptosis in human HT-29 cells assessed as apoptotic cells at 20 nM after 48 hrs by Annexin V-FITC staining-based flow cytometric analysis (reference value: 13 +/- 3%); format: functional
[19] = tested on: HT-29; assay: Induction of apoptosis in human HT-29 cells assessed as necrotic cells at 20 nM after 48 hrs by Annexin V-FITC staining-based flow cytometric analysis (reference value: 2 +/- 6%); format: functional
[20] = tested on: HT-29; assay: Effect on VEGF protein expression in human HT-29 cells assessed as secreted VEGF level in culture media at 15 nM after 48 hrs by ELISA
[21] = tested on: HT-29; assay: Effect on c-MYC protein expression in human HT-29 cells assessed as c-MYC level at 15 nM after 48 hrs by ELISA; format: functional; how it was run: as §3
[22] = tested on: HT-29; assay: Induction of apoptosis in human HT-29 cells assessed as viable cells at 15 nM after 48 hrs by Annexin V-FITC staining-based flow cytometric analysis (reference value: 82 +/- 1%); format: functional; details: HT-29, 48 h, read-out: Activity
[23] = tested on: HT-29; assay: Effect on VEGFR2 protein expression in human HT-29 cells assessed as VEGFR2 level at 15 nM after 48 hrs by ELISA; format: functional; how it was run: as §3
[24] = tested on: HT-29; assay: Induction of apoptosis in human HT-29 cells assessed as necrotic cells at 15 nM after 48 hrs by Annexin V-FITC staining-based flow cytometric analysis (reference value: 2 +/- 6%); format: functional
[25] = tested on: HT-29; assay: Induction of apoptosis in human HT-29 cells assessed as apoptotic cells at 15 nM after 48 hrs by Annexin V-FITC staining-based flow cytometric analysis (reference value: 13 +/- 3%); format: functional
[26] = tested on: HT-29; assay: Effect on VEGF gene expression in human HT-29 cells assessed as VEGF level at 15 nM after 48 hrs by RT-qPCR analysis; format: functional; how it was run: as §2
[27] = tested on: HT-29; assay: Effect on c-MYC gene expression in human HT-29 cells assessed as c-MYC level at 15 nM after 48 hrs by RT-qPCR analysis; format: functional; how it was run: as §2
[28] = tested on: HT-29; assay: Effect on hTERT gene expression in human HT-29 cells assessed as hTERT level at 15 nM after 48 hrs by RT-qPCR analysis; format: functional; how it was run: as §2

SMILES	pIC50 [1]	pIC50 [7]	pIC50 [11]	pIC50 [12]	other results
COc1ccc(NC(=O)N[C@H]2CCc3cc(OC)c(OC)c(OC)c3-c3ccc(OC)c(=O)cc32)cc1	7.85	8.19	7.89	8.40	Activity [2]: 35%; viability at 0.005 µM [3]: 64%; Activity [4]: 55%; Activity [5]: 95%; Activity [6]: 1%; Activity [8]: 70%; Activity [9]: 91%; Activity [10]: 61%; Activity [13]: 44%
COc1cc2c(c(OC)c1OC)-c1ccc(OC)c(=O)cc1[C@@H](NC(=O)Nc1ccccc1F)CC2	8.30	8.22	8.22	8.33	–
COc1cc2c(c(OC)c1OC)-c1ccc(OC)c(=O)cc1[C@@H](NC(=O)Nc1ccccc1C#N)CC2	7.96	8.00	7.96	7.96	–
COc1cc2c(c(OC)c1OC)-c1ccc(OC)c(=O)cc1[C@@H](NC(=O)Nc1ccc(F)cc1Cl)CC2	8.77	8.30	8.92	8.76	Activity [2]: 53%; viability at 0.005 µM [3]: 46%; Activity [4]: 58%; Activity [5]: 15%; Activity [6]: 1%; Activity [8]: 64%; Activity [9]: 80%; Activity [10]: 104%; Activity [13]: 67%
COc1cc2c(c(OC)c1OC)-c1ccc(OC)c(=O)cc1[C@@H](NC(=O)Nc1ccc(Cl)cc1Cl)CC2	7.49	7.38	7.62	7.51	–
COc1cc2c(c(OC)c1OC)-c1ccc(OC)c(=O)cc1[C@@H](NC(=O)Nc1ccc3ccccc3c1)CC2	8.15	8.15	8.00	8.10	–
COc1cc2c(c(OC)c1OC)-c1ccc(OC)c(=O)cc1[C@@H](NC(=O)Nc1c(C)cccc1C)CC2	6.66	6.62	6.62	6.89	–
COc1cc2c(c(OC)c1OC)-c1ccc(OC)c(=O)cc1[C@@H](NC(=O)Nc1c(Cl)cccc1Cl)CC2	7.38	7.66	7.89	7.40	–
COc1cc2c(c(OC)c1OC)-c1ccc(OC)c(=O)cc1[C@@H](NC(=O)Nc1ccc(F)cc1)CC2	7.89	8.00	8.00	8.30	Activity [2]: 47%; viability at 0.005 µM [3]: 51%; Activity [4]: 52%; Activity [5]: 63%; Activity [6]: 2%; Activity [8]: 59%; Activity [9]: 70%; Activity [10]: 105%; Activity [13]: 55%
COc1cc2c(c(OC)c1OC)-c1ccc(OC)c(=O)cc1[C@@H](NC(=O)Nc1c(Cl)cc(F)cc1Cl)CC2	7.04	7.70	7.85	7.52	–
COc1cc2c(c(OC)c1OC)-c1ccc(OC)c(=O)cc1[C@@H](NC(=O)NC1CCCCC1)CC2	7.01	7.06	7.05	7.43	–
COc1cc2c(c(OC)c1OC)-c1ccc(OC)c(=O)cc1[C@@H](NC(=O)Nc1cc(F)cc(F)c1)CC2	8.00	7.80	7.70	8.00	–
COc1cc2c(c(OC)c1OC)-c1ccc(OC)c(=O)cc1[C@@H](NC(=O)Nc1cccc(Cl)c1)CC2	8.34	8.10	6.43	8.37	Activity [2]: 37%; viability at 0.005 µM [3]: 62%; Activity [4]: 104%; Activity [5]: 15%; Activity [6]: 1%; Activity [8]: 95%; Activity [9]: 90%; Activity [10]: 87%; Activity [13]: 114%
COc1cc2c(c(OC)c1OC)-c1ccc(OC)c(=O)cc1[C@@H](NC(=O)Nc1ccccc1C)CC2	7.36	7.49	6.92	7.59	Activity [14]: 2%; viability at 0.025 µM [15]: 64%; Activity [16]: 34%
COc1cc2c(c(OC)c1OC)-c1ccc(OC)c(=O)cc1[C@@H](NC(=O)Nc1cccc3ccccc13)CC2	8.05	7.80	7.77	7.95	–
COc1cc2c(c(OC)c1OC)-c1ccc(OC)c(=O)cc1[C@@H](NC(=O)Nc1cc(C(F)(F)F)cc(C(F)(F)F)c1)CC2	5.82	5.77	5.74	5.59	viability at 0.02 µM [17]: 96%; Activity [18]: 4%; Activity [19]: 1%
COc1cc2c(c(OC)c1OC)-c1ccc(OC)c(=O)cc1[C@@H](NC(=O)Nc1ccccc1OC(F)(F)F)CC2	8.30	8.52	8.36	8.42	–
COc1cc2c(c(OC)c1OC)-c1ccc(OC)c(=O)cc1[C@@H](NC(=O)Nc1ccc(F)cc1C)CC2	7.19	7.68	8.00	7.85	Activity [20]: 90%; Activity [21]: 110%; viability at 0.015 µM [22]: 73%; Activity [23]: 62%; Activity [24]: 1%; Activity [25]: 26%; Activity [26]: 63%; Activity [27]: 65%; Activity [28]: 68%
COc1cc2c(c(OC)c1OC)-c1ccc(OC)c(=O)cc1[C@@H](NC(=O)Nc1ccc(C(F)(F)F)cc1Cl)CC2	6.66	6.66	6.70	6.72	–
COc1cc2c(c(OC)c1OC)-c1ccc(OC)c(=O)cc1[C@@H](NC(=O)Nc1ccccc1)CC2	8.00	7.92	7.92	7.96	–
COc1cc2c(c(OC)c1OC)-c1ccc(OC)c(=O)cc1[C@@H](NC(=O)Nc1c(F)cccc1F)CC2	7.34	7.74	7.38	7.60	Activity [20]: 11%; Activity [21]: 42%; viability at 0.015 µM [22]: 87%; Activity [23]: 35%; Activity [24]: 1%; Activity [25]: 12%; Activity [26]: 38%; Activity [27]: 88%; Activity [28]: 36%
